From ChEMBL document CHEMBL4130614, “Synthesis and Bioactivity of Reduced Chalcones Containing Sulfonamide Side Chains” (J Nat Prod, 2018) come the findings set out here.

Structures are written as SMILES.

Assay [1] has as its system Mycobacterium tuberculosis. The experiment in a line: Antibacterial activity against Mycobacterium tuberculosis H37Rv ATCC 25618 measured at 24 hrs interval by BACTEC radiometric method. In kind it is functional. The essentials: (§1)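 H37Rv grown in 7H9 with ADC to about 0.16 A600 (one McFarland), inoculated into BACTEC vials and incubated at 37 °C to GI 500 (±50). This primary culture was then dosed with filter-sterilised compound at 10 μM in DMSO (final DMSO 2.5%) and held at 37 °C. Growth was read every 24 h as radiometric CO₂ growth index against controls.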

In assay [2] the test system is Mycobacterium tuberculosis. The assay is described as follows: Antibacterial activity against Mycobacterium tuberculosis H37Rv ATCC 25618 assessed as growth inhibition at 10 uM measured at 24 hrs interval by BACTEC radiometric method relative to control. Conditions: for inhibition of growth at 10 µM: Mycobacterium tuberculosis, H37Rv ATCC 25618, 24 h, read-out: GI; call rule not given here. In kind it is functional. The method, boiled down: as §1

In a further assay the test system is Plasmodium falciparum. The experiment in a line: Antiplasmodial activity against chloroquine-sensitive Plasmodium falciparum NF54 by lactate dehydrogenase assay. In kind it is functional, organism-based. The essentials:
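Asexual erythrocyte-stage P. falciparum kept in continuous in vitro culture (modified Trager–Jensen). Activity quantified by parasite lactate dehydrogenase assay (modified Makler method). Triplicate wells, on one or two separate occasions. IC50 from full dose–response curves by nonlinear curve fitting. Chloroquine run as internal standard to monitor conditions.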

Where [3] appears, read: Mycobacterium tuberculosis, H37Rv ATCC 25618, 24 h, read-out: MIC99.

What is called MIC99 is the lowest concentration that inhibits either 99% of growth or 99% of the strains tested, depending on the study. Consider `CN(C)Cc1ccc(CCCc2ccccc2)cc1O`, for which the MIC99 in assay [1] (setting [3]) was above 10 µM. In addition, in assay [2], the “growth inhibition (GI)” value amounted to 74%.
Turning to `CN(C)Cc1cc(CCCc2ccccc2)cc(CN(C)C)c1O.Cl.Cl`, the MIC99 in assay [1] was above 10 µM. Further, the “growth inhibition (GI)” value in assay [2] is on record as 33%.
As to `CN(C)Cc1cc(CCCc2ccccc2)cc(CN(C)C)c1O`, the MIC99 in assay [1] (setting [3]) was above 10 µM. Also, the inhibition of growth at 10 µM in assay [2] was determined as 42%.
A word on the IC50: it is the concentration at which inhibition is half-maximal. In the case of `Oc1cccc(CCCc2ccccc2)c1`, the IC50 entry in the assay with Plasmodium falciparum is on record as “Not Active”. For the same compound, in assay [1] (setting [3]), the MIC99 is above 10 µM. Further, the inhibition of growth at 10 µM in assay [2] came to 94%.
The corresponding values for `NS(=O)(=O)c1ccc(NCc2ccc(CCCc3ccccc3)cc2O)cc1` are “Not Active”, above 10 µM and 14%.
In the case of `CN(C)Cc1ccc(CCCc2ccccc2)cc1O.Cl`, in assay [1], the MIC99 was above 10 µM. The “growth inhibition (GI)” value in assay [2] was 36%.
`NS(=O)(=O)c1ccc(NCc2cc(CCCc3ccccc3)cc(CNc3ccc(S(N)(=O)=O)cc3)c2O)cc1`: the MIC99 in assay [1] (setting [3]) is above 10 µM. In assay [2], the inhibition of growth at 10 µM was found to be 0%.
The corresponding values for `Oc1ccc(CCCc2ccccc2)cc1` are above 10 µM and 96%.
Turning to `C[C@H]1[C@H](OC(=O)CCC(=O)O)O[C@@H]2O[C@@]3(C)CC[C@H]4[C@H](C)CC[C@@H]1[C@@]24OO3` [ARTESUNATE], the IC50 in the assay with Plasmodium falciparum (Plasmodium falciparum, NF54, read-out: IC50) is below 5.2 µM.
`COc1ncnc(NS(=O)(=O)c2ccc(N)cc2)c1OC` [SULFADOXINE]: the concentration for half-maximal inhibition (IC50) result in the assay on Plasmodium falciparum is listed as “Not Active”.
The same measure, in the same setting: for `Cc1cc(NS(=O)(=O)c2ccc(N)cc2)no1` [SULFAMETHOXAZOLE] the value was “Not Active”.
For `Nc1ccc(S(N)(=O)=O)cc1` [SULFANILAMIDE], the IC50 result in the assay with Plasmodium falciparum is listed as “Not Active”. Besides, the MIC99 in assay [1] (setting [3]) is above 10 µM. In addition, in assay [2], the inhibition of growth at 10 µM came to 0%.
